NOD2-RIPK2 inh: NOD2-RIPK2 protein interaction inhibition; O43353; actives 0.38% (n = 360,000); CHO BLA complementation NOD2-RIPK2, CCF4 ratio; inhibition, % at 4.98 µM; AID 624267; in the data active means inhibition above about 21%
MT stabilize HCS: microtubule stabilization, imaging screen; HeLa tubulin immunostaining HCS, 24 h; share of cells brighter than vehicle mean+2SD; % tubulin-high responders, % at 10 µM; actives 0.83% (n = 200,000); AID 2205;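 active means plate Z-score above 3 for both tubulin-high and condensed-nucleus cell shares, with cell loss under 80%, at 10 µM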;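 further: anti alpha tubulin signal scored within the nucleus-defined area of each cell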
bCat nuc transl: alters nuclear translocation of beta-catenin in HeLa cells. immunofluorescence imaging. nuclear translocation activity, % at 5 µM. actives 0.3% (n = 190,000). AID 1665;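 active means nuclear translocation activity above 50% at 5 µM, with a well cell count of 50 or more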;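 further: per-cell ratio of nuclear to cytoplasmic median beta-catenin stain intensity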
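Assay system: human HeLa cells, native beta-catenin; doses: 5 µM primary, 0.02–20 µM confirmation; incubation: compound treatment 24 h, 37°C, 5% CO2; technique: fluorescence imaging of beta-catenin antibody stain plus DAPI; measure: % activation, nuclear-to-cytoplasmic median beta-catenin signal ratio per cell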
TLR4 MyD88 comp: TLR4-MyD88 interaction inhibition in cells; O00206+Q99836; HeLa CL3-4 TLR4/MyD88 BLA complementation, FRET ratio; inhibition, % at 8.4 µM; actives 0.18% (n = 200,000); in the data active means inhibition above about 25%
TLR9-MyD88 inh: inhibitors of human TLR9-MyD88 binding | Q9NR96+Q99836 | CHO BLA complementation TLR9-MyD88, CCF4 FRET ratio | inhibition, % at 4.98 µM | actives 0.21% (n = 340,000) | AID 504734;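 active means inhibition above the mean over all tested compounds plus 3 SD, cut at about 21% in these data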
Hsp70 act: switches on Hsp70 transcription; HeLa Hsp70 promoter luciferase reporter, luminescence; scaled: vehicle 0, proteasome-inhibitor control 100%; activation, % at 10 µM; actives 0.04% (n = 200,000);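 active means activation above the mean across all tested compounds plus 3 SD, cutoff set per campaign, cut at about 5.5% in these data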
TLR4-MyD88 conf: confirmation of human TLR4-MyD88 binding inhibitors. HeLa CL3-4 BLA complementation, CCF4 FRET ratio. actives 50% (n = 350). inhibition, % at 8.4 µM. AID 941. shares compounds with TLR4 MyD88 comp;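 active means mean inhibition across three repeat runs above about 25% carried over from the earlier screen, limit read from the data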
BLA inhibitor ct: inhibits beta-lactamase activity, counter-screen to TLR4-MyD88 binding inhibitors. shares compounds with TLR4 MyD88 comp. HeLa BLA reporter, CCF4 FRET ratio. inhibition, % at 8.4 µM. actives 63% (n = 350). AID 1237;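 active means mean inhibition over three repeats above about 26% taken from the earlier screen, limit read from the data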;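 further: HeLa cells stably expressing beta-lactamase reporter as counterscreen for TLR4-MyD88 inhibitors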
Numbers stand for hits. An excerpt weighted towards active compounds, which were near 1% of everything screened.

For O=C(CCl)c1ccc2c(c1)CCN2C(=O)C1CCCCC1 the results were NOD2-RIPK2 inh inactive, MT stabilize HCS inactive, bCat nuc transl inactive, TLR4 MyD88 comp 27, TLR9-MyD88 inh inactive, Hsp70 act inactive, TLR4-MyD88 conf 32 and BLA inhibitor ct inactive.
For Cc1ccc(NC(=O)CN2C(=O)S/C(=C\c3ccc(-c4cccc(C(=O)O)c4C)o3)C2=O)cc1 the results were MT stabilize HCS inactive, bCat nuc transl inactive, TLR4 MyD88 comp inactive and Hsp70 act inactive.
COc1ccc(/C=C2\CCOC2=O)cc1 was read as NOD2-RIPK2 inh inactive, MT stabilize HCS inactive, bCat nuc transl inactive, TLR4 MyD88 comp inactive, TLR9-MyD88 inh inactive and Hsp70 act inactive.
COc1ccc(NC(=O)NCC(C)CSc2ccc(C)cc2)c(OC)c1 (stereo unspecified) was read as NOD2-RIPK2 inh inactive and TLR9-MyD88 inh inactive.
For CCN(C(=O)CN1C(=O)S/C(=C\c2cccc(OC)c2)C1=O)C1CCS(=O)(=O)C1 (stereo unspecified) the results were NOD2-RIPK2 inh inactive and TLR9-MyD88 inh inactive.
For COc1ccc(NC(=O)CNC(=O)C2CCCCC2)cc1OC the results were NOD2-RIPK2 inh inactive and TLR9-MyD88 inh inactive.
Screening O=C(N=c1ccn(-c2nc3ccccc3nc2NS(=O)(=O)c2ccccc2)cc1)c1cccs1 returned NOD2-RIPK2 inh inactive, MT stabilize HCS inactive, bCat nuc transl inactive, TLR4 MyD88 comp 66, TLR9-MyD88 inh inactive, Hsp70 act inactive, TLR4-MyD88 conf inactive and BLA inhibitor ct inactive.
CCNC(=O)CC1C(=O)N(c2cccc(OC)c2)C(=O)N1CCOC (stereo unspecified) was read as NOD2-RIPK2 inh inactive, MT stabilize HCS inactive, bCat nuc transl inactive, TLR4 MyD88 comp 25, TLR9-MyD88 inh inactive, Hsp70 act inactive, TLR4-MyD88 conf inactive and BLA inhibitor ct inactive.
Screening COc1nc(-c2ccncc2)nc2ccccc12 returned NOD2-RIPK2 inh inactive, MT stabilize HCS inactive, TLR4 MyD88 comp inactive, TLR9-MyD88 inh inactive and Hsp70 act inactive.
`O=C(Nc1ccccc1C(=O)O)c1cc(S(=O)(=O)N2CCCCC2)c(Cl)cc1Cl` gave NOD2-RIPK2 inh inactive and TLR9-MyD88 inh inactive.
For COc1ccc(-c2n[nH]c(=S)n2-c2cc(OC)ccc2OC)cc1 the results were NOD2-RIPK2 inh inactive, bCat nuc transl inactive and TLR9-MyD88 inh inactive.
For COc1ccc(CNc2ccc(C)c(C)c2)cc1 the results were NOD2-RIPK2 inh inactive, MT stabilize HCS inactive, bCat nuc transl inactive, TLR4 MyD88 comp inactive, TLR9-MyD88 inh inactive and Hsp70 act inactive.
CCCCCn1nc(-c2ccccc2)c2nc3ccccc3nc21 was read as NOD2-RIPK2 inh inactive, MT stabilize HCS inactive, bCat nuc transl inactive, TLR4 MyD88 comp 44, TLR9-MyD88 inh inactive, Hsp70 act inactive, TLR4-MyD88 conf 52 and BLA inhibitor ct 63.
`CCSc1ncc(/C=N/Nc2ccc([N+](=O)[O-])cc2)n1C` gave NOD2-RIPK2 inh inactive, MT stabilize HCS inactive, bCat nuc transl inactive, TLR4 MyD88 comp 44.5, TLR9-MyD88 inh inactive, Hsp70 act inactive, TLR4-MyD88 conf 33.2 and BLA inhibitor ct 54.7.
Cc1cc(C)cc(NC(=O)COC(=O)COc2ccc(N(C)S(=O)(=O)c3cccs3)cc2)c1 was read as NOD2-RIPK2 inh inactive and TLR9-MyD88 inh inactive.
Cc1ccc(N=Cc2sc(O)c3ccccc23)c(C)c1 was read as NOD2-RIPK2 inh inactive, MT stabilize HCS inactive, bCat nuc transl inactive, TLR4 MyD88 comp 25.1, TLR9-MyD88 inh inactive, Hsp70 act inactive, TLR4-MyD88 conf inactive and BLA inhibitor ct 37.1.
For CCCC1(CCC)NC(=O)N(CC(=O)Nc2ccc3c(c2)OCCO3)C1=O the results were NOD2-RIPK2 inh inactive and TLR9-MyD88 inh inactive.
CC(O)(CC(=O)CC(=O)c1ccccc1)c1ccccc1 (stereo unspecified) was read as NOD2-RIPK2 inh inactive and TLR9-MyD88 inh inactive.
Screening CCN(CC)c1ccc2cc(-c3nc(-c4ccc(OC)cc4)cs3)c(=O)oc2c1 returned MT stabilize HCS inactive, bCat nuc transl inactive, TLR4 MyD88 comp 80, Hsp70 act inactive, TLR4-MyD88 conf 90 and BLA inhibitor ct 115.
COC(=O)/C(C#N)=C/c1ccc(-c2ccc(S(N)(=O)=O)cc2)o1 was read as NOD2-RIPK2 inh inactive, bCat nuc transl inactive and TLR9-MyD88 inh inactive.
For Cn1c(Cl)cnc1C1CC(=O)c2cc(Cl)ccc2O1 (stereo unspecified) the results were NOD2-RIPK2 inh inactive, MT stabilize HCS inactive, bCat nuc transl inactive, TLR4 MyD88 comp 27, TLR9-MyD88 inh inactive, Hsp70 act inactive, TLR4-MyD88 conf inactive and BLA inhibitor ct inactive.
For COCCN1C(=O)N(c2cccc(OC)c2)C(=O)C1CC(=O)Nc1cccc(F)c1 (stereo unspecified) the results were NOD2-RIPK2 inh inactive and TLR9-MyD88 inh inactive.
O=C(Nc1ccnn1C1CCN(Cc2ccc(CO)o2)CC1)c1cccc(F)c1 was read as NOD2-RIPK2 inh inactive and TLR9-MyD88 inh inactive.
`COc1cccc(/C=C/C(=O)c2c(O)cc(C)oc2=O)c1O` gave NOD2-RIPK2 inh inactive, MT stabilize HCS inactive, TLR4 MyD88 comp 26, TLR9-MyD88 inh inactive, Hsp70 act inactive, TLR4-MyD88 conf inactive and BLA inhibitor ct inactive.
Screening COc1ccc(N/C=C2\CCOC2=O)cc1 returned NOD2-RIPK2 inh inactive, MT stabilize HCS inactive, bCat nuc transl inactive, TLR4 MyD88 comp 26, TLR9-MyD88 inh inactive, Hsp70 act inactive, TLR4-MyD88 conf inactive and BLA inhibitor ct inactive.
Screening CCN1CCN(c2cc(C)c3cc(NC(=S)N4CCN(c5ccccc5)CC4)ccc3n2)CC1 returned NOD2-RIPK2 inh inactive, MT stabilize HCS inactive, bCat nuc transl inactive, TLR4 MyD88 comp 26, TLR9-MyD88 inh inactive, Hsp70 act inactive, TLR4-MyD88 conf 25 and BLA inhibitor ct 37.
Screening Clc1ccc(CSc2nnc(CN3CCOCC3)n2-c2ccccc2)cc1Cl returned NOD2-RIPK2 inh inactive, MT stabilize HCS inactive, bCat nuc transl inactive, TLR4 MyD88 comp 26, TLR9-MyD88 inh inactive, Hsp70 act inactive, TLR4-MyD88 conf inactive and BLA inhibitor ct inactive.
`CC1CCCCC1NC(=O)COC(=O)c1c2c(nc3ccccc13)/C(=C/c1ccco1)CC2` (stereo unspecified) gave NOD2-RIPK2 inh inactive, MT stabilize HCS inactive, bCat nuc transl inactive, TLR4 MyD88 comp 61, TLR9-MyD88 inh inactive, Hsp70 act inactive, TLR4-MyD88 conf 49 and BLA inhibitor ct 85.
CC(C)OC(=O)/C(C#N)=C/c1ccc(-c2ccc(SC(F)F)cc2)o1 was read as NOD2-RIPK2 inh inactive, MT stabilize HCS inactive, bCat nuc transl inactive, TLR4 MyD88 comp 25.7, TLR9-MyD88 inh inactive, Hsp70 act inactive, TLR4-MyD88 conf inactive and BLA inhibitor ct inactive.
